According to ChEMBL document CHEMBL1139477, “Synthesis and evaluation of estrogen receptor ligands with bridged oxabicyclic cores containing a diarylethylene motif: estrogen antagonists of unusual structure” (J Med Chem, 2005):
Active and inactive are the calls of the source. The calls are words filed in the database; no cut-off is given here.

What was measured:
[1] = molecular target: T1, Estrogen receptor (Homo sapiens) (UniProt P03372); assay: Displacement of [3H]estradiol from human ERalpha relative to estradiol
T1 sequence (whole entry): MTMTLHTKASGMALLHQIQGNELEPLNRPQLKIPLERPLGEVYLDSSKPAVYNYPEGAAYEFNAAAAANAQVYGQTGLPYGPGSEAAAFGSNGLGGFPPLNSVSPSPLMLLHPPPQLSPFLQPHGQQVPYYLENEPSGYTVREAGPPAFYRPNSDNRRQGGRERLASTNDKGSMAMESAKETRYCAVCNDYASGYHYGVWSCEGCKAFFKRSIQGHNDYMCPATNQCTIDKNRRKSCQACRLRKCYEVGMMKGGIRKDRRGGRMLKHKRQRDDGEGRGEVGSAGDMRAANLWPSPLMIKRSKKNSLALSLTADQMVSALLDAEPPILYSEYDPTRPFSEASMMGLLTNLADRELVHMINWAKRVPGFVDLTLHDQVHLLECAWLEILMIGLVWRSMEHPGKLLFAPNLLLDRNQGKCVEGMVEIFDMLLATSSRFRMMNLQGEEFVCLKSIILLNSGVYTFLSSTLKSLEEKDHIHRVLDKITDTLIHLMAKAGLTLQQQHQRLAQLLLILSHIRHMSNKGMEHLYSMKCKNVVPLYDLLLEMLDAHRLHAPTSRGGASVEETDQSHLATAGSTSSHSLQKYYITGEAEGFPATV

[2] = molecular target: Estrogen receptor beta (Homo sapiens) (UniProt Q92731); assay: Displacement of [3H]estradiol from human ERbeta relative to estradiol
Estrogen receptor beta (Homo sapiens), sequence (Q92731 whole entry): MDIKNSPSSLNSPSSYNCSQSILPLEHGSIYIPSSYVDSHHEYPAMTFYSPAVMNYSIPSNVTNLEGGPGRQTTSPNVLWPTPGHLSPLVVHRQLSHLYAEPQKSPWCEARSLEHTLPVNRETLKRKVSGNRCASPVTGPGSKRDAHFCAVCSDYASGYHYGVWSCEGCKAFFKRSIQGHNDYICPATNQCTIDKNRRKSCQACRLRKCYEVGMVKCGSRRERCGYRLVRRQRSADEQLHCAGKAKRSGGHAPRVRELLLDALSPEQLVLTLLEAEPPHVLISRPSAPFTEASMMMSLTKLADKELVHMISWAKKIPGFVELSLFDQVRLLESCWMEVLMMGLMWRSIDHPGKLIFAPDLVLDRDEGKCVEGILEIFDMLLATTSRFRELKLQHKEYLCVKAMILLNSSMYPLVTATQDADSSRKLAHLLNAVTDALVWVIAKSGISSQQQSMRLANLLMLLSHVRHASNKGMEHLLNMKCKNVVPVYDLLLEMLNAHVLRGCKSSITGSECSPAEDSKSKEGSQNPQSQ

[3] = molecular target: Estrogen receptor (Homo sapiens) (UniProt Q92731+P03372); assay: Ratio of RBA for human estrogen receptor alpha to RBA for human estrogen receptor beta; assay type: protein assay
Estrogen receptor (Homo sapiens) (UniProt Q92731+P03372), sequence (Q92731 whole entry, looked up, one chain of several): as the sequence (Q92731 whole entry) above

[4] = molecular target: T1, Estrogen receptor (Homo sapiens); assay: Activity at ERalpha in human HEC1 cells assessed as antagonism of estradiol-activated transcription activation relative to estradiol; assay type: functional, cell-based; conditions: HEC-1
Method in brief: (§1)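 HEC-1 cells kept in phenol red MEM with 5% calf serum plus 5% fetal calf serum, then plated in phenol red-free Improved MEM with 5% charcoal dextran-treated calf serum. Lipofectin transfection for 5 h at 37 °C with full-length human ERα or ERβ vector, 2ERE-pS2-Luc and pCMV β-galactosidase control. Ligand, 10^-8 to 10^-5 M, given with 1 nM estradiol for 24 h. Luciferase read, as percent of 10^-9 M estradiol alone. Two or more experiments.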

[5] = molecular target: Estrogen receptor beta (Homo sapiens) (UniProt Q92731); assay: Activity at ERbeta in human HEC1 cells assessed as antagonism of estradiol-activated transcription activation relative to estradiol; assay type: functional, cell-based; conditions: HEC-1; method in brief: as §1

Compound | RBA [1] [%] | RBA [2] [%] | Ratio [3] | Activity [4] | Activity [5]
O=S(=O)(c1ccccc1)C1CC2OC1C(c1cccc(O)c1)=C2c1ccc(O)cc1 (configuration not stated) | 0.069 | 0.037 | 1.9 |  | 
COc1ccc(OS(=O)(=O)C2CC3OC2C(c2ccc(O)cc2)=C3c2ccc(O)cc2)cc1 (configuration not stated) | 0.32 | 0.1 | 3.3 |  | 
O=C1OC(=O)C2C3OC(C(c4ccccc4)=C3c3ccccc3)C12 (configuration not stated) | 0.014 | 0.02 | 0.7 |  | 
O=S(=O)(c1ccccc1)C1CC2OC1C(c1ccccc1)=C2c1ccccc1 (configuration not stated) | 0.008 | 0.013 | 0.62 |  | 
O=S(=O)(Oc1ccccc1)[C@H]1CC2OC1C(c1ccc(O)cc1)=C2c1ccc(O)cc1 (stereo in doubt; endo) | 4.1 |  |  |  | 
COC(=O)C1=C(c2ccccc2)C2OC1C(c1ccccc1)=C2c1ccccc1 (configuration not stated) | 0.007 | 0.024 | 0.29 |  | 
O=C1C2C3OC(C(c4ccc(O)cc4)=C3c3ccc(O)cc3)C2C(=O)N1c1ccccc1 (configuration not stated) | 0.013 | 0.017 | 0.77 |  | 
COc1ccc(C2=C(c3ccc(O)cc3)C3CC(S(=O)(=O)c4ccccc4)C2O3)cc1 (configuration not stated) | 0.068 | 0.066 | 1 |  | 
O=S(=O)(Oc1ccccc1)C1CC2OC1C(c1ccccc1)=C2c1ccccc1 (configuration not stated) | 0.068 | 0.12 | 0.57 |  | 
COc1ccc(C2=C(c3ccc(O)cc3)C3CC(S(=O)(=O)Oc4ccccc4)C2O3)cc1 (configuration not stated) | 0.98 | 0.11 | 8.9 |  | 
O=S(=O)(c1ccccc1)C1CC2OC1C(c1ccc(O)cc1)=C2c1ccc(O)cc1 (configuration not stated) | 0.64 | 0.059 | 11 | Active | Active
O=S(=O)(Oc1ccc(O)cc1)[C@H]1CC2OC1C(c1ccccc1)=C2c1ccccc1 (stereo in doubt; endo) | 0.025 | 0.029 | 0.86 |  | 
COC(=O)C1=C(c2ccc(O)cc2)C2OC1C(c1ccccc1)=C2c1ccccc1 (configuration not stated) | 0.012 | 0.031 | 0.39 |  | 
O=S(=O)(Oc1ccc(O)cc1)[C@H]1CC2OC1C(c1ccccc1)=C2c1ccccc1 (stereo in doubt; exo) | 0.022 | 0.027 | 0.82 |  | 
CN1C(=O)C2C3OC(C(c4ccc(O)cc4)=C3c3ccc(O)cc3)C2C1=O (configuration not stated) | 0.02 | 0.025 | 0.8 |  | 
O=S(=O)(Oc1ccccc1)[C@H]1CC2OC1C(c1ccc(O)cc1)=C2c1ccc(O)cc1 (stereo in doubt; exo) |  |  |  | Active | Active
CCS(=O)(=O)C1CC2OC1C(c1ccc(O)cc1)=C2c1ccc(O)cc1 (configuration not stated) | 0.1 | 0.077 | 1.3 |  | 
O=S(=O)(Oc1ccc(O)cc1)C1CC2OC1C(c1ccc(O)cc1)=C2c1ccc(O)cc1 (configuration not stated) | 2.2 | 0.16 | 14 |  | 
COC(=O)C1=C(C(=O)OC)C2OC1C(c1ccc(O)cc1)=C2c1ccc(O)cc1 | 0.009 | 0.006 | 1.5 |  | 
CCOC(=O)C1C2OC(C(c3ccc(O)cc3)=C2c2ccc(O)cc2)C1C(=O)OCC (configuration not stated) | 0.021 | 0.036 | 0.58 |  | 
O=S(=O)(Oc1ccccc1)C1CC2OC1C(c1cccc(O)c1)=C2c1ccc(O)cc1 (configuration not stated) | 0.9 | 0.21 | 4.3 |  | 
